Experimental data pooled from the literature.
Each line is one published result; the experiments were not run side by side.
Read-out: enzyme activity
Mode: inhibitor
rep main protease: Replicase polyprotein 1ab, main protease (rep, Severe acute respiratory syndrome coronavirus 2, UniProt P0DTD1)
rep papain-like protease: Replicase polyprotein 1ab, papain-like protease (rep, Severe acute respiratory syndrome coronavirus 2, UniProt P0DTD1)

| Structure (SMILES) | target | method | concentration | time | pH | inhibition [%] |
| --- | --- | --- | --- | --- | --- | --- |
| O=c1c(O)c(-c2ccc(O)c(O)c2)oc2cc(O)cc(O)c12 | rep main protease | FRET | 10 µM | 10 min | – | > 50 |
| O=C1c2cccc(O)c2C(=O)c2c(O)cc(CO)cc21 | rep main protease | – | 10 µM | – | – | 10.1 |
| Cc1ccc(NC(=O)Nc2cccnc2)cc1Cl | rep main protease | – | 20 µM | – | – | -7.73 |
| CC(=O)Nc1ccc(-c2cnc(/N=C\c3cc4ccccc4nc3Cl)s2)cc1 | rep papain-like protease | – | 100 µM | – | – | 97.2 |
| O=C1C=CC(=O)c2c(O)cccc21 | rep main protease | – | 10 µM | – | – | 102 |
| CC(C(=O)NC[C@H](NC(=O)c1[nH]nc2nc[nH]c(=O)c12)c1ccc2ccccc2c1)=C1CCC1 | rep main protease | – | 5 µM | – | – | 15.1 |
| COc1cc(C[C@@H](C)[C@@H](C)Cc2cc(O)c(OC)c(OC)c2)cc(O)c1OC | rep papain-like protease | FRET | 8 µM | – | – | 51.4 |
| O=c1cc(-c2ccc(O)cc2)oc2cc(O)c(O)c(O)c12 | rep main protease | – | 100 µM | – | – | 102 |
| O=C1C=CC(=O)c2ccccc21 | rep main protease | – | 10 µM | – | – | 97.7 |
| Cc1cccn2c(=O)c3cc(C(=O)Nc4ccc(N(C)C)cc4)n(C)c3nc12 | rep main protease | – | 100 µM | – | – | 33 |
| CCc1ccc(C2C(c3ccccc3)=C(O)C(=O)N2c2ccc(Cl)cc2)cc1 (stereo not drawn) | rep main protease | – | 20 µM | – | – | 16.8 |
| COc1cc(-c2oc3cc(O)cc(O)c3c(=O)c2O)ccc1O | rep main protease | FRET | 10 µM | 10 min | – | 25 to 50 |
| Cn1c(C(=O)Nc2ccc3c(c2)OCCO3)cc2c(=O)n3ccccc3nc21 | rep main protease | – | 1 mM | – | – | 96 |
| O=C(Oc1cncc(Cl)c1)c1cc2cc(Cl)ccc2[nH]1 | rep main protease | fluorescence | 10 µM | – | pH 7.2 | 100 |
| Cc1cc(NC(=O)c2cc3c(=O)n4cccc(C)c4nc3n2C)ccc1Br | rep main protease | – | 1 µM | – | – | 14 |
| O=C(O)c1cc(O)c2c(c1)[C@H]([C@H]1c3cc(C(=O)O)cc(O)c3C(=O)c3c(O[C@@H]4O[C@H](CO)[C@@H](O)[C@H](O)[C@H]4O)cccc31)c1cccc(O[C@@H]3O[C@H](CO)[C@@H](O)[C@H](O)[C@H]3O)c1C2=O | rep main protease | – | 20 µM | – | – | 100 |
| Cn1c(C(=O)Nc2ccc(Cl)cc2)cc2c(=O)n3ccccc3nc21 | rep main protease | – | 10 µM | – | – | 14 |
| O=C(O)c1cc(N(Cc2ccccc2O)Cc2cc(O)ccc2O)ccc1O | rep main protease | – | 20 µM | – | – | -1.57 |
| O=C(Oc1cc(Cl)cc([N+](=O)[O-])c1)c1cccc2[nH]ccc12 | rep main protease | fluorescence | 10 µM | – | pH 7.2 | 1 |
| COc1ccc(/C=C\C(=O)NC(=S)Nc2ccc(S(=O)(=O)NC(N)=O)cc2)cc1OC | rep main protease | – | 100 µg/mL | – | – | 0 |
| CCC(=O)Oc1cccc2c1C(=O)C=CC2=O | rep main protease | – | 0.1 µM | – | – | 35 |
| Clc1nc2ccccc2cc1/C=N\c1ccc(Br)nc1 | rep papain-like protease | – | 100 µM | – | – | 6.2 |
| Cc1ccc(NC(=O)c2cc3c(=O)n4cccc(C)c4nc3n2C)cc1Cl | rep main protease | – | 10 µM | – | – | 16 |
| O=C(O)[C@]1(O)C[C@@H](O)[C@@H](O)[C@H](O)C1 | rep main protease | FRET | 10 µM | 10 min | – | < 25 |
| CCc1ccc(NC(=O)c2cc3c(=O)n4ccccc4nc3n2C)cc1 | rep main protease | – | 1 mM | – | – | 76 |
| Cc1ccc2nc(Cl)c(/C=N/NC(=O)c3ccncc3)cc2c1 | rep papain-like protease | – | 10 µM | – | – | 9.2 |

| Structure (SMILES) | target | method | concentration | time | pH | inhibition [%] |
| --- | --- | --- | --- | --- | --- | --- |
| Cc1cc(O)c2c(c1)C(=O)C=CC2=O | rep main protease | – | 10 µM | – | – | 103 |
| O=C(Nc1ccccc1F)c1cc2c(=O)n3ccccc3nc2n1Cc1ccccc1 | rep main protease | – | 1 mM | – | – | 71 |
| O=C(CCc1ccc(O)cc1)c1c(O)cc(O)cc1O[C@@H]1O[C@H](CO)[C@@H](O)[C@H](O)[C@H]1O | rep main protease | FRET | 10 µM | 10 min | – | 25 to 50 |
| O=c1n(-c2ccc(F)cc2)nc2n1CCCN2 | rep main protease | – | 20 µM | – | – | 10.2 |
| Cc1cc(OCc2ccccc2)c2c(c1)C(=O)C=CC2=O | rep main protease | – | 1 µM | – | – | 91.1 |
| C[C@@H]1O[C@@H](OC[C@H]2O[C@@H](OCCc3ccc(O)c(O)c3)[C@H](OC(=O)/C=C/c3ccc(O)c(O)c3)[C@@H](O)[C@@H]2O)[C@H](O)[C@H](O)[C@H]1O | rep papain-like protease | – | 50 µM | – | – | 2.5 |
| O=C(NC[C@H](NC(=O)c1cncc2ccccc12)c1ccc2ccccc2c1)c1cnc[nH]1 | rep main protease | – | 5 µM | – | – | 18.9 |
| O=c1cc(-c2ccccc2)oc2cc(O)c(O)c(O)c12 | rep main protease | – | 10 µM | – | – | 87 |
| N#CSc1cc(SC#N)c(N)nc1N | rep main protease | – | 20 µM | – | – | 98.8 |
| CCOC(=O)COc1cc(C)cc2c1C(=O)C=CC2=O | rep main protease | – | 1 µM | – | – | 94.6 |
| Cn1c(=O)n(C)c2cc(CNc3ccc4c(c3)OCO4)ccc21 | rep main protease | – | 20 µM | – | – | 22.3 |
| Cc1ncc(/C=C\C(=O)NC[C@@H]2CC3(CCC3)CN2C(=O)[C@@H]2CC(=O)NC(=O)N2)c(=O)[nH]1 | rep main protease | – | 5 µM | – | – | 16.1 |
| COc1cccc2c1C(=O)C(C(C)=O)=CC2=O | rep main protease | – | 1 µM | – | – | 94.3 |
| C/N=c1\nc(-c2ccccc2)n(-c2ccccc2)s1 | rep main protease | – | 0.1 µM | – | – | 16.4 |
| C[C@@H]1O[C@@H](O[C@@H]2[C@@H](O)[C@H](OCCc3ccc(O)c(O)c3)O[C@H](CO)[C@H]2OC(=O)/C=C/c2ccc(O)c(O)c2)[C@H](O)[C@H](O)[C@H]1O | rep main protease | – | 10 µM | – | – | 34.6 |
| CC1(C)C=Cc2cc(-c3coc4cc(O)cc(O)c4c3=O)ccc2O1 | rep main protease | – | 8 µM | – | – | 11.8 |
| NC(=O)c1ccc(/C=C/C(=O)N2CCC[C@@]3(CCN(C(=O)[C@@H]4CC(=O)NC(=O)N4)C3)C2)cc1 | rep main protease | – | 5 µM | – | – | 14.7 |
| CN(C)C(=S)SC(=S)N(C)C | rep main protease | – | 20 µM | – | – | -6.7 |
| COc1cc(O)c2c(c1)OC/C(=C\c1ccc(O)cc1)C2=O | rep main protease | – | 20 µM | – | – | 16.7 |
| O=C(O)[C@H]1O[C@@H](Oc2cc3oc(-c4ccc(O)cc4)cc(=O)c3c(O)c2O)[C@H](O)[C@@H](O)[C@@H]1O | rep main protease | – | 10 µM | – | – | 18.9 |
| COc1ccc2nc(Cl)c(/C=N/c3ccc(-c4nc5ccccc5[nH]4)cc3)cc2c1 | rep papain-like protease | – | 10 µM | – | – | 2.1 |
| COc1c(O)cc(O)c2c(=O)cc(-c3ccccc3)oc12 | rep papain-like protease | – | 50 µM | – | – | 52 |
| O=C(Oc1cncc(Br)c1)c1cccc2[nH]ccc12 | rep main protease | fluorescence | 10 µM | – | pH 7.2 | 100 |
| O=C(/C=C/c1ccc(O)c(O)c1)OC1CC(OC(=O)/C=C/c2ccc(O)c(O)c2)(C(=O)O)CC(O)C1O (stereo not drawn) | rep papain-like protease | – | 50 µM | – | – | 14.4 |
| NC(=O)CCOC1CCN(C(c2ccccc2)c2ccccc2)CC1 | rep main protease | – | 20 µM | – | – | 11.5 |
